ChEMBL document CHEMBL1132352, “5'-Phosphoramidates and 5'-diphosphates of 2'-O-allyl-beta-D-arabinofuranosyluracil, -cytosine, and -adenine: inhibition of ribonucleotide reductase” (J Med Chem, 1999)
pIC50: −log10 of the molar value.

Columns and labels:
Type in all cases: functional, cell-based
FM3A [1] = test: The compound was tested for cytostatic activity against mammary FM3A cells; settings: Mus musculus
Procedure, shortened: (§1)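 Murine L1210 leukemia or FM3A mammary carcinoma cells went in at 5–7.5 × 10⁴ per well alongside test compound. Proliferation ran 48 h at 37 °C in a humidified CO₂-controlled atmosphere, followed by Coulter counter cell counts. IC50 is the concentration reducing viable cells by 50%.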

L1210 = test: The compound was tested for cytostatic activity against murine leukemia L1210 cells; settings: Mus musculus; procedure, shortened: as §1
MOLT-4 = test: The compound was tested for cytostatic activity against human T4-lymphocyte molt(molt 4/C8)
Procedure, shortened: (§2)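 Human T4-lymphocyte CEM or Molt cells were seeded at 5–7.5 × 10⁴ cells per well with test compound. They grew for 72 h at 37 °C in humidified, CO₂-controlled air and were then counted with a Coulter counter. IC50 is the compound concentration that cut viable cell number by 50%.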

CCRF-CEM [2] = test: The compound was tested for cytostatic activity against CEM cells; settings: Homo sapiens; procedure, shortened: as §2
CCRF-CEM [3] = test: The compound was tested for cytostatic activity against human CEM cells; procedure, shortened: as §2
FM3A [4] = test: The compound was tested for cytostatic activity against murine mammary FM3A cells; settings: Mus musculus; procedure, shortened: as §1

| Compound | pIC50 (FM3A [1]) | pIC50 (L1210) | pIC50 (MOLT-4) | pIC50 (CCRF-CEM [2]) | pIC50 (CCRF-CEM [3]) | pIC50 (FM3A [4]) |
| --- | --- | --- | --- | --- | --- | --- |
| C=CCO[C@H]1[C@H](O)[C@@H](CO)O[C@H]1n1ccc(N)nc1=O | 3.49 | 4.42 | < 3.30 | 4.21 | – | – |
| C=CCO[C@H]1[C@H](O)[C@@H](CO)O[C@H]1n1cnc2c(N)ncnc21 | 3.50 | 3.74 | 3.55 | 4.10 | – | – |
| C=CCO[C@H]1[C@H](O)[C@@H](CO)O[C@H]1n1ccc(=O)[nH]c1=O | – | < 3.30 | < 3.30 | – | < 3.30 | < 3.30 |
| C=CCO[C@H]1[C@H](O)[C@@H](COP(=O)(NC(C)C(=O)OCC)Oc2ccccc2)O[C@H]1n1ccc(=O)[nH]c1=O (stereo not given in full) | < 3.70 | < 3.70 | < 3.70 | < 3.70 | – | – |
| C=CCO[C@H]1[C@H](O)[C@@H](COP(=O)(NC(C)C(=O)OCC)Oc2ccccc2)O[C@H]1n1ccc(N)nc1=O (stereo not given in full) | < 3.70 | < 3.70 | < 3.70 | < 3.70 | – | – |
